Experiments:
Plasmodium falciparum [1] = test: Antimalarial activity against chloroquine-resistant Plasmodium falciparum Dd2 infected in human erythrocyte assessed as growth inhibition at 5 uM by SYBR Green-1 assay; assay type: functional
Summary of the method: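 Erythrocytic-stage P. falciparum Dd2 growth inhibition at a fixed 5 µM single concentration. Synchronized ring-stage parasites in RPMI-1640 with 0.5% AlbuMAX II, 1.0% hematocrit, 1.0% initial parasitemia. Incubated 72 h under standard culture conditions, then stained with SYBR Green I (1:5,000). Fluorescence read at ex 494 nm, em 530 nm after room-temperature storage.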

Plasmodium falciparum [2] = test: Antimalarial activity against chloroquine-sensitive Plasmodium falciparum 3D7 infected in human erythrocyte assessed as growth inhibition by SYBR Green-1 assay; assay type: functional, organism-based
Summary of the method: (§1)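 Dose-response EC50 against Dd2 and 3D7. Synchronized ring-stage parasites in RPMI-1640 with 0.5% AlbuMAX II, 1.0% hematocrit, 1.0% initial parasitemia. Triplicate 12-point 2-fold serial dilutions, incubated 72 h under standard culture conditions. Read-out by SYBR Green I (1:5,000) fluorescence, ex 494/em 530 nm. EC50 by non-linear regression after background subtraction and normalization.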

Plasmodium falciparum [3] = test: Antimalarial activity against chloroquine-resistant Plasmodium falciparum Dd2 infected in human erythrocyte assessed as growth inhibition by SYBR Green-1 assay; assay type: functional, organism-based; summary of the method: as §1
HepG2 [4] = test: Cytotoxicity against human HepG2A16 cells after 48 hrs by MTT assay; assay type: cell-based; details: HepG2A16, 48 h
Summary of the method: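 HepG2 A16 cells seeded at 1 × 10^4 cells/well, adhered overnight. Exposed to seven ten-fold dilutions (100 µM–1 nM); drug-free medium as negative control. Medium with compound renewed at 24 h, total 48 h. MTT (5 mg/mL stock in PBS) added for 3 h, then supernatant removed and acidified isopropanol added for read-out.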

[5] = Selectivity index, ratio of EC50 for human HepG2A16 cells to EC50 for chloroquine-sensitive Plasmodium falciparum 3D7 infected in human erythrocyte; assay type: toxicity; details: read-out: Ratio EC50
Summary of the method: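 Selectivity index computed as HepG2 A16 MTT EC50 (48 h exposure) divided by P. falciparum 3D7 EC50 (72 h SYBR Green I assay).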

[6] = Selectivity index, ratio of EC50 for human HepG2A16 cells to EC50 for chloroquine-resistant Plasmodium falciparum Dd2 infected in human erythrocyte; assay type: toxicity; details: read-out: Ratio EC50
Summary of the method: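 Selectivity index computed as HepG2 A16 MTT EC50 (48 h exposure) divided by P. falciparum Dd2 EC50 (72 h SYBR Green I assay).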

Plasmodium falciparum [7] = test: Antimalarial activity against chloroquine-sensitive Plasmodium falciparum 3D7; assay type: functional, organism-based
HepG2 [8] = test: Cytotoxicity against human HepG2A16 cells; assay type: cell-based
Summary of the method: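 HepG2 A16 cells seeded at 1 × 10^4 cells/well and left to adhere overnight. Exposed to 7 ten-fold dilutions (100 µM–1 nM), drug-free medium as negative control. Medium with compound renewed at 24 h, total 48 h exposure. Viability by MTT (5 mg/mL stock in PBS, 3 h), formazan dissolved in acidified isopropanol; EC50 reported.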

`COc1cc(OC)cc(C(=O)N2CCC(C(=O)N3CCC(c4c[nH]c5ccccc45)CC3)CC2)c1` showed an inhibition at 5 µM (Plasmodium falciparum [1]) of 10%.

`c1csc(CN2CCC(c3c[nH]c4ccccc34)CC2)c1` gave an inhibition at 5 µM (Plasmodium falciparum [1]) of under 10%.

In the case of `O=C(c1ccc(C(=O)N2CCC(c3c[nH]c4ccccc34)CC2)cc1)N1CCC(c2c[nH]c3ccccc23)CC1`, the inhibition at 5 µM (Plasmodium falciparum [1]) is reported as 80%.

`Oc1cccc2ccc(CN3CCC(c4c[nH]c5ccccc45)CC3)nc12` gave an inhibition at 5 µM (Plasmodium falciparum [1]) of under 10%.

Compound `COc1cc(O)cc(OC)c1CN1CCC(c2c[nH]c3ccccc23)CC1` has an inhibition at 5 µM (Plasmodium falciparum [1]) of under 10%.

`O=C(c1cccs1)N1CCC(C(=O)N2CCC(c3c[nH]c4ccccc34)CC2)CC1` showed an inhibition at 5 µM (Plasmodium falciparum [1]) of under 10%.

Work on `c1ccc(CN2CCC(c3c[nH]c4ccccc34)CC2)cc1` yielded an inhibition at 5 µM (Plasmodium falciparum [1]) of 15%.

In the case of `O=C(c1ccccc1)N1CCC(c2c[nH]c3ccccc23)CC1`, the inhibition at 5 µM (Plasmodium falciparum [1]) is reported as under 10%.

Compound `O=C(c1ccc(F)cc1)N1CCC(C(=O)N2CCC(c3c[nH]c4ccccc34)CC2)CC1` has an inhibition at 5 µM (Plasmodium falciparum [1]) of under 10%.

Compound `CC(=O)N1CCC(c2c[nH]c3ccccc23)CC1` has an inhibition at 5 µM (Plasmodium falciparum [1]) of under 10%.

`CC(=O)N1CCC(C(=O)N2CCC(c3c[nH]c4ccccc34)CC2)CC1` showed an inhibition at 5 µM (Plasmodium falciparum [1]) of 10%.

For `O=C(c1cccnc1)N1CCC(C(=O)N2CCC(c3c[nH]c4ccccc34)CC2)CC1`, the inhibition at 5 µM (Plasmodium falciparum [1]) was 30%.

In the case of `c1ccc2c(C3CCN(Cc4csc5ccccc45)CC3)c[nH]c2c1`, the inhibition at 5 µM (Plasmodium falciparum [1]) is reported as 16%.

Compound `O=C(c1ccncc1)N1CCC(c2c[nH]c3ccccc23)CC1` has an inhibition at 5 µM (Plasmodium falciparum [1]) of 14%.

Work on `Cc1c(CN2CCC(c3c[nH]c4ccccc34)CC2)c(=O)n(-c2ccccc2)n1C` yielded an inhibition at 5 µM (Plasmodium falciparum [1]) of under 10%.

Compound `O=C(c1cnccn1)N1CCC(c2c[nH]c3ccccc23)CC1` has an inhibition at 5 µM (Plasmodium falciparum [1]) of under 10%.

In the case of `CC(C)=CCC[C@H](C)CCN1CCC(c2c[nH]c3ccccc23)CC1`, the inhibition at 5 µM (Plasmodium falciparum [1]) is reported as 17%.

With `O=C1C(O)=C([C@H]2CC[C@H](c3ccc(Cl)cc3)CC2)C(=O)c2ccccc21` [ATOVAQUONE] the EC50 (Plasmodium falciparum [2]) was 0.35 nM and the EC50 (Plasmodium falciparum [3]) was 0.19 nM.

`O=C(c1cccs1)N1CCC(c2c[nH]c3ccccc23)CC1` gave an inhibition at 5 µM (Plasmodium falciparum [1]) of under 10%.

`O=Cc1ccc(CN2CCC(c3c[nH]c4ccccc34)CC2)cc1` showed an inhibition at 5 µM (Plasmodium falciparum [1]) of 20%.

For `c1ccc2c(C3CCN(CC4CCNCC4)CC3)c[nH]c2c1`, the inhibition at 5 µM (Plasmodium falciparum [1]) was under 10%.

`COc1ccc(OC)c(C(=O)N2CCC(c3c[nH]c4ccccc34)CC2)c1` gave an inhibition at 5 µM (Plasmodium falciparum [1]) of under 10%.

`Clc1ccc2nccc(N3CCC(c4c[nH]c5ccccc45)CC3)c2c1` showed an EC50 (Plasmodium falciparum [2]) of 6300 nM, an EC50 (Plasmodium falciparum [3]) of 5010 nM and an EC50 (HepG2 [4]) of 4240 nM. The inhibition at 5 µM (Plasmodium falciparum [1]) was 32%, the selectivity ratio [5] was 0.67 and the selectivity ratio [6] was 0.85.

`Fc1ccc(CN2CCC(c3c[nH]c4ccccc34)CC2)cc1` gave an inhibition at 5 µM (Plasmodium falciparum [1]) of 14%.

With `Clc1ccc2nccc(N3CCC(CN4CCC(c5c[nH]c6ccccc56)CC4)CC3)c2c1` the EC50 (Plasmodium falciparum [2]) was 240 nM, the EC50 (Plasmodium falciparum [7]) was 34 nM and the EC50 (Plasmodium falciparum [3]) was 940 nM. The EC50 (HepG2 [4]) was 3860 nM, the inhibition at 5 µM (Plasmodium falciparum [1]) was 100% and the EC50 (HepG2 [8]) was over 10000 nM. It also gave a selectivity ratio [5] of 16.1 and a selectivity ratio [6] of 4.1.

`C[C@H]1[C@H](OC(=O)CCC(=O)O)O[C@@H]2O[C@@]3(C)CC[C@H]4[C@H](C)CC[C@@H]1[C@@]24OO3` [ARTESUNATE] showed an EC50 (Plasmodium falciparum [2]) of 1.97 nM and an EC50 (Plasmodium falciparum [3]) of 1.76 nM.

Work on `c1ccc2c(C3CCNCC3)c[nH]c2c1` yielded an inhibition at 5 µM (Plasmodium falciparum [1]) of under 10%.

Work on `CCN(CC)CCCC(C)Nc1ccnc2cc(Cl)ccc12` (stereo unspecified) [CHLOROQUINE] yielded an EC50 (Plasmodium falciparum [2]) of 23 nM and an EC50 (Plasmodium falciparum [3]) of 285 nM.

For `c1ccc2c(C3CCN(Cc4ccc(CN5CCCCC5)cc4)CC3)c[nH]c2c1`, the EC50 (Plasmodium falciparum [2]) was 1350 nM, the EC50 (Plasmodium falciparum [3]) was 2910 nM and the inhibition at 5 µM (Plasmodium falciparum [1]) was 100%.

Compound `c1ccc2c(C3CCN(CC4CCCCC4)CC3)c[nH]c2c1` has an inhibition at 5 µM (Plasmodium falciparum [1]) of under 10%.

`O=C(c1ccccn1)N1CCC(c2c[nH]c3ccccc23)CC1` showed an inhibition at 5 µM (Plasmodium falciparum [1]) of under 10%.

For `OCCOc1cccc(CN2CCC(c3c[nH]c4ccccc34)CC2)c1`, the inhibition at 5 µM (Plasmodium falciparum [1]) was under 10%.

With `O=C(c1ccc(F)cc1)N1CCC(c2c[nH]c3ccccc23)CC1` the inhibition at 5 µM (Plasmodium falciparum [1]) was under 10%.

`c1ccc2c(C3CCN(Cc4ccncc4)CC3)c[nH]c2c1` showed an inhibition at 5 µM (Plasmodium falciparum [1]) of under 10%.

For `CC(=O)n1cc(CN2CCC(c3c[nH]c4ccccc34)CC2)c2ccccc21`, the inhibition at 5 µM (Plasmodium falciparum [1]) was 70%.

Work on `COc1cc(Cl)c(CN2CCC(c3c[nH]c4ccccc34)CC2)c(Cl)c1OC` yielded an inhibition at 5 µM (Plasmodium falciparum [1]) of under 10%.

`O=C(c1ccccc1)N1CCC(C(=O)N2CCC(c3c[nH]c4ccccc34)CC2)CC1` gave an inhibition at 5 µM (Plasmodium falciparum [1]) of under 10%.

`O=C(c1cccnc1)N1CCC(c2c[nH]c3ccccc23)CC1` showed an EC50 (Plasmodium falciparum [2]) of 3800 nM, an EC50 (Plasmodium falciparum [3]) of 2950 nM and an EC50 (HepG2 [4]) of 12800 nM. For the same compound, the inhibition at 5 µM (Plasmodium falciparum [1]) was 100%, the selectivity ratio [5] was 3.37 and the selectivity ratio [6] was 4.33.

In the case of `FC(F)(F)c1ccc(CN2CCC(c3c[nH]c4ccccc34)CC2)cc1`, the inhibition at 5 µM (Plasmodium falciparum [1]) is reported as under 10%.

For `c1ccc2c(C3CCN(Cc4ccc(CN5CCOCC5)cc4)CC3)c[nH]c2c1`, the inhibition at 5 µM (Plasmodium falciparum [1]) was 66%.

For `Cc1ccccc1CN1CCC(c2c[nH]c3ccccc23)CC1`, the inhibition at 5 µM (Plasmodium falciparum [1]) was 11%.

Compound `CCN(CC)Cc1cc(Nc2ccnc3cc(Cl)ccc23)ccc1O` [AMODIAQUINE] has an EC50 (Plasmodium falciparum [2]) of 5.85 nM and an EC50 (Plasmodium falciparum [3]) of 12.3 nM.

In the case of `c1ccc2c(C3CCN(Cc4ccc(CN5CCC(c6c[nH]c7ccccc67)CC5)cc4)CC3)c[nH]c2c1`, the EC50 (Plasmodium falciparum [2]) is reported as 80 nM, the EC50 (Plasmodium falciparum [3]) is reported as 210 nM and the EC50 (HepG2 [4]) is reported as 460 nM. For the same compound, the inhibition at 5 µM (Plasmodium falciparum [1]) was 100%, the selectivity ratio [5] was 5.75 and the selectivity ratio [6] was 2.19.
